# Measurements: ChEMBL document CHEMBL4145471, “New 1,5 and 2,5-disubstituted tetrazoles-dependent activity towards surface barrier of Candida albicans” (Eur J Med Chem, 2018)
# The source made the active and inactive calls. The rule behind the calls is not given here.
# Experiments:
# [1] = system: Candida albicans; test: Synergistic antifungal activity against Candida albicans ATCC 90028 at 1.25 ug/ml after 48 hrs in presence of 2.5 ug/ml fluconazol by checkerboard assay relative to control; assay type: functional
# In short: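 Checkerboard microdilution (M27-A3) on C. albicans ATCC 90028 in RPMI 1640: fluconazole (80-1.25 µg/mL) crossed with tetrazole (80-1.25 µg/mL final), incubated at 35°C for 48 h. Growth by OD405 at 18 and 48 h, endpoint taken as 100% inhibition. FIC index = sum of the two agents' FICs; <1 synergism, >1 antagonism.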
# [2] = system: Candida albicans; test: Antifungal activity against Candida albicans ATCC 90028 assessed as total FIC index at 80 ug/ml in presence of fluconazol after 48 hrs by checkerboard-based XTT assay; assay type: functional
# In short: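 Checkerboard against strain ATCC 90028, inoculum per M27-A3: fluconazole 80-1.25 µg/mL on one axis, tetrazole 80-1.25 µg/mL on the other. Plates at 35°C for 48 h, then XTT metabolic reduction read at 475 nm (660 nm reference). Activity is the drop in mean absorbance against untreated growth control. FICs and their summed FIC index are taken at 50% reduction in metabolic activity.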
# [3] = system: Candida albicans; test: Antifungal activity against Candida albicans ATCC 90028 assessed as reduction in cell adherence to human Caco2 cells at 16 ug/ml preincubated for 2 hrs followed by compound washout and resuspended in RPMI medium measured after 18 hrs by colony counting assay relative to control; assay type: functional; design: scale not given: the % may be the effect or the level left
# In short: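 Yeasts grown 18 h in YEPD at 30°C, then exposed at 10^4/mL to compound in RPMI for 2 h at 35°C with shaking. Washed twice in PBS, resuspended in RPMI and added to Caco-2 monolayers (18 h culture in EMEM/10% FCS) for 2 h at 37°C, 5% CO2. Non-adherent cells rinsed off, Caco-2 lysed with water, and adherent yeasts counted as colonies on Sabouraud agar after 18 h at 30°C. Expressed as % of cells added versus untreated; three experiments.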
# [4] = system: Candida albicans; test: Synergistic antifungal activity against Candida albicans ATCC 90028 at 80 ug/ml after 48 hrs in presence of fluconazol by checkerboard assay; assay type: functional
# [5] = Toxicity in Galleria mellonella larvae assessed as survival at 256 ug/ml after 96 hrs relative to control; assay type: organism-based; conditions: in vivo
# In short: (§1)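 Uninfected larvae, groups of 10, injected with compound in RPMI at 256, 16 or 0.0313 µg/mL; PBS-injected larvae as controls. Kept at 37°C in darkness up to 96 h, monitored daily; death is no response to physical stimuli. Mobility, cocoon formation, melanization and survival scored as health index. Three independent experiments, samples in duplicate; Wilcoxon signed-rank test vs control.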
# [6] = Toxicity in Galleria mellonella larvae assessed as survival at 16 ug/ml after 96 hrs relative to control; assay type: organism-based; conditions: in vivo; in short: as §1
# [7] = Toxicity in Galleria mellonella larvae assessed as survival at 0.0313 ug/ml after 96 hrs relative to control; assay type: organism-based; conditions: in vivo; in short: as §1
# [8] = system: Candida albicans; test: Antifungal activity against Candida albicans ATCC 90028 assessed as growth inhibition at 100 ug/ml after 7 days in presence of sorbitol by M27-A3 microdilution method; assay type: functional, organism-based
# In short: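 Osmotic protection variant of M27-A3. Tetrazoles serially diluted (1.04-400 µg/mL) in Sabouraud dextrose broth; inoculum 1.7×10^3 CFU/mL in SDB with sorbitol at 0.8 M final. Plates at 35°C, read visually and at OD405 after 2 and 7 days; triplicate.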
# [9] = system: Candida albicans; test: Ratio of MIC for Candida albicans ATCC 90028 in absence of ergosterol to MIC for Candida albicans ATCC 90028 in presence of ergosterol; assay type: functional
# In short: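 MICs per modified M27-A3 in RPMI with or without ergosterol (final 400 µg/mL, dissolved in 10% DMSO/1% Tween 80 with heating). Inoculum 10³ CFU/mL; tetrazoles and itraconazole tested at 512–1 µg/mL, amphotericin B at 125–0.24 µg/mL. Plates were incubated at 35°C and read at 72 h; MIC was the lowest concentration with no visible growth. Run in triplicate on three days, geometric means.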
# [10] = system: Candida albicans; test: Induction of necrosis in Candida albicans ATCC 90028 protoplast at 16 ug/ml after 18 hrs Annexin V-FITC/propidium iodide staining based flow cytometry (reference value: 40.48 +/- 16.81%); assay type: functional
# [11] = system: Candida albicans; test: Induction of apoptosis in Candida albicans ATCC 90028 protoplast assessed as late apoptotic cells at 16 ug/ml after 18 hrs Annexin V-FITC/propidium iodide staining based flow cytometry ( Rvb = 0.20 +/- 0.28%); assay type: functional
# [12] = system: Candida albicans; test: Induction of apoptosis in Candida albicans ATCC 90028 protoplast assessed as viable cells at 16 ug/ml after 18 hrs Annexin V-FITC/propidium iodide staining based flow cytometry ( Rvb = 59.19 +/- 11%); assay type: functional
# [13] = system: Candida albicans; test: Induction of apoptosis in Candida albicans ATCC 90028 protoplast assessed as early apoptotic cells at 16 ug/ml after 18 hrs Annexin V-FITC/propidium iodide staining based flow cytometry ( Rvb = 0.13 +/- 0.06%); assay type: functional
# [14] = system: Candida albicans; test: Antifungal activity against Candida albicans ATCC 90028 infected in Galleria mellonella larvae assessed as survival at 16 ug/ml treated for 30 to 60 mins post infection; assay type: functional
# In short: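 Larvae (195±17 mg, ethanol-disinfected) injected with 10 µL C. albicans suspension into last right proleg; single 10 µL dose (16 µg/mL in RPMI, diluted from 1600 µg/mL stock) into last left proleg 30 min or 1 h later. Controls: infected untreated and PBS-injected. Survival monitored every 24 h for 2 days; health index scored. At least three independent experiments.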
# [15] = system: Candida albicans; test: Antifungal activity against Candida albicans ATCC 90028 infected in Galleria mellonella larvae assessed as increase in health score at 16 ug/ml treated for 60 mins post infection measured after 48 hrs; assay type: functional, organism-based
# In short: (§2)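 Larvae (195±17 mg, ethanol-disinfected) were injected with 10 µL C. albicans into the last right proleg. Compound at 16 µg/mL in RPMI (10 µL) went into the last left proleg 30 min or 1 h after infection, or 1 h or 30 min before it. A health index was scored from mobility, cocoon formation, melanization and survival, with monitoring every 24 h for 2 days. Controls were infected and PBS-injected larvae.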
# [16] = system: Candida albicans; test: Antifungal activity against Candida albicans ATCC 90028 infected in Galleria mellonella larvae assessed as increase in larvae health score at 16 ug/ml treated for 30 mins post infection and measured after 18 to 48 hrs; assay type: functional, organism-based; in short: as §2
# [17] = system: Candida albicans; test: Induction of necrosis in Candida albicans ATCC 90028 biofilms assessed as loss of cell membrane integrity at 16 ug/ml after 18 hrs by propidium iodide/acridine orange staining based confocal laser scanning microscopic analysis; assay type: functional, organism-based
# In short: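 Caco-2-free model: the TR146 epithelial layer, 21 days post-seeding on filter inserts, was inoculated with 1.0–1.2×10^5/mL log-phase ATCC 90028 yeast. Biofilms were treated at 256, 16 or 0.0313 µg/mL for 18–48 h at 37°C in 5% CO2 and washed with PBS. Unfixed cells were stained with propidium iodide (5 µg/mL) and acridine orange, then imaged by confocal laser scanning microscopy.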
SMILES,growth inhibition (GI) [1] [%],fractional inhibitory concentration index (FICI) [2],Activity [3] [%],fractional inhibitory concentration index (FICI) [4],survival at 96 h [5] [%],survival at 96 h [6] [%],survival at 96 h [7] [%],growth inhibition (GI) [8],Ratio [9],Activity [10] [%],Activity [11] [%],Activity [12] [%],Activity [13] [%],Survival [14],Activity [15],Activity [16],Activity [17]
Cc1ccc(-c2nnn(CCCN3CCOCC3)n2)cc1,99.23,>6.25,14.18,>1,,,,,,,,,,,,,
ClCCCn1nnnc1-c1ccccc1Cl,99.64,>10,,,100,100,100,inactive,2,89.92,0.23,1.85,8,,,,
CCOC(=O)CCn1nnc(-c2ccccc2)n1,,,65.41,,100,100,100,Active,,97.03,1.2,1.67,0.1,<=18 hr,inactive,Active,Active
